The structures appear in SMILES notation. Values after ≈ are worked out from the molar mass of the structure shown. A value given as a limit tells only on which side of the number the result lay.

System in one assay: not listed separately
The assay can be described thus: Antioxidant activity assessed as superoxide radical scavenging activity after 20 mins by NBT reduction assay. Format: functional. The method in brief:
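Superoxide made by xanthine/xanthine oxidase and detected by NBT reduction. Xanthine oxidase (0.8 U/ml stock) added, then 37 °C for 20 min. Stopped with 1 M HCl and read at 560 nm. Blank lacks enzyme. IC50 from a calibration curve. Triplicate experiments, mean.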
As usually defined, the IC50 is the concentration needed to halve the response being measured. Turning to `O=C(/C=C/C=C/c1ccc(O)cc1)/C=C/c1ccc(O)cc1`, the IC50 was more than 100 µg/mL.

In the case of `COc1ccc(CCc2ccccc2O)cc1OC`, the IC50 was more than 100 µg/mL.

For `Oc1cc(O)cc(CCc2ccccc2O)c1`, the IC50 is more than 100 µg/mL.

For the compound `COc1c(O)cc(CCc2ccccc2)cc1O`, the IC50 was more than 100 µg/mL.

For the compound `COc1c(O)cccc1CCc1cc(O)cc(O)c1`, the IC50 is more than 100 µg/mL.

For `Oc1cc(O)c2c(c1)CCc1ccccc1O2`, the IC50 is more than 100 µg/mL.

For the compound `COc1cc(O)cc2c1Oc1ccccc1CC2`, the IC50 was more than 100 µg/mL.

Take `COc1cc(CCc2ccccc2O)cc(OC)c1O`: the IC50 worked out at 56.3 µg/mL (≈ 205 µM).

Consider `COc1cc(/C=C/C=C/C(=O)CCc2ccc(O)cc2)ccc1O`, for which the IC50 came to 38.8 µg/mL (≈ 120 µM).

On to `O=C(/C=C/C=C/c1ccc(O)cc1)CCc1ccc(O)cc1`, for which the IC50 came out at 44.1 µg/mL (≈ 150 µM).

Turning to `COc1cc2c(ccc3cc(O)cc(OC)c32)cc1O`, the IC50 stood at 39.6 µg/mL (≈ 147 µM).

With `COc1cc(CC[C@@H](O)C[C@H](O)CCc2ccc(O)c(OC)c2)ccc1O`, the IC50 amounted to 48.7 µg/mL (≈ 129 µM).

For the compound `Oc1ccc(CC[C@@H](O)C[C@H](O)CCc2ccc(O)cc2)cc1` [(+)-HANNOKINOL], the IC50 is more than 100 µg/mL.

Turning to `O=c1cc(-c2ccc(O)cc2)oc2cc(O)cc(O)c12` [APIGENIN], the IC50 was more than 100 µg/mL.

Take `O=C1O[C@H]([C@@H](O)CO)C(O)=C1O` [ASCORBIC ACID]: the IC50 was 16.7 µg/mL (≈ 94.8 µM).

With `COc1cc(O)cc(CCc2cccc(O)c2)c1` [BATATASIN III], the IC50 was more than 100 µg/mL.

On to `COc1cc(O)cc(CCc2ccccc2O)c1` [BATATASIN IV], for which the IC50 is more than 100 µg/mL.

In the case of `Oc1cc(O)c2c(c1)OC(c1ccc(O)c(O)c1)C(O)C2` (stereo not given) [CATECHIN], the IC50 worked out at 13.7 µg/mL (≈ 47.2 µM).

For the compound `COc1cc(O)cc2c1-c1c(O)cccc1CC2` [HIRCINOL], the IC50 is 62.4 µg/mL (≈ 258 µM).

With `COc1cc(O)c2c(c1)CCc1cc(O)ccc1-2` [LUSIANTHRIDIN], the IC50 was determined as 51.5 µg/mL (≈ 213 µM).

As for `COc1cc(CCc2cc(O)cc(O)c2)ccc1O` [TRISTIN], the IC50 was found to be 51.6 µg/mL (≈ 198 µM).

The subject of a further assay is Radical scavenging activity. The assay can be described thus: Antioxidant activity assessed as DPPH radical scavenging activity after 30 mins by microplate reader assay. Format: functional. The method in brief: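 Mixed 1 min, then kept at room temperature ([…]) for 30 min. Absorbance read at 515 nm. Scavenging % corrected for a no-DPPH blank. IC50 taken from a calibration curve. Triplicate experiments, mean reported.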
On to `O=C(/C=C/C=C/c1ccc(O)cc1)/C=C/c1ccc(O)cc1`, for which the IC50 was more than 100 µg/mL.

For `COc1ccc(CCc2ccccc2O)cc1OC`, the IC50 is more than 100 µg/mL.

Regarding `Oc1cc(O)cc(CCc2ccccc2O)c1`, the IC50 is more than 100 µg/mL.

With `COc1c(O)cc(CCc2ccccc2)cc1O`, the IC50 came out at 37.5 µg/mL (≈ 154 µM).

Regarding `COc1c(O)cccc1CCc1cc(O)cc(O)c1`, the IC50 turned out to be 46.7 µg/mL (≈ 179 µM).

As to `Oc1cc(O)c2c(c1)CCc1ccccc1O2`, the half-maximal inhibitory concentration (IC50) was more than 100 µg/mL.

As for `COc1cc(O)cc2c1Oc1ccccc1CC2`, the IC50 amounted to 40.6 µg/mL (≈ 168 µM).

On to `COc1cc(CCc2ccccc2O)cc(OC)c1O`, for which the IC50 was 28.8 µg/mL (≈ 105 µM).

Turning to `COc1cc(/C=C/C=C/C(=O)CCc2ccc(O)cc2)ccc1O`, the IC50 was found to be 40 µg/mL (≈ 123 µM).

Turning to `O=C(/C=C/C=C/c1ccc(O)cc1)CCc1ccc(O)cc1`, the IC50 is more than 100 µg/mL.

`COc1cc2c(ccc3cc(O)cc(OC)c32)cc1O`: the 50% inhibitory concentration (IC50) was 31.4 µg/mL (≈ 116 µM).

As to `COc1cc(CC[C@@H](O)C[C@H](O)CCc2ccc(O)c(OC)c2)ccc1O`, the IC50 turned out to be 12.3 µg/mL (≈ 32.7 µM).

As to `Oc1ccc(CC[C@@H](O)C[C@H](O)CCc2ccc(O)cc2)cc1` [(+)-HANNOKINOL], the IC50 is more than 100 µg/mL.

For the compound `O=c1cc(-c2ccc(O)cc2)oc2cc(O)cc(O)c12` [APIGENIN], the IC50 is more than 100 µg/mL.

As for `O=C1O[C@H]([C@@H](O)CO)C(O)=C1O` [ASCORBIC ACID], the IC50 came to 19.2 µg/mL (≈ 109 µM).

Consider `COc1cc(O)cc(CCc2cccc(O)c2)c1` [BATATASIN III], for which the IC50 was more than 100 µg/mL.

For `COc1cc(O)cc(CCc2ccccc2O)c1` [BATATASIN IV], the IC50 was more than 100 µg/mL.

As for `Oc1cc(O)c2c(c1)OC(c1ccc(O)c(O)c1)C(O)C2` (stereo not given) [CATECHIN], the IC50 amounted to 13.5 µg/mL (≈ 46.5 µM).

Consider `COc1cc(O)cc2c1-c1c(O)cccc1CC2` [HIRCINOL], for which the IC50 was 63.8 µg/mL (≈ 263 µM).

`COc1cc(O)c2c(c1)CCc1cc(O)ccc1-2` [LUSIANTHRIDIN]: the IC50 was 43 µg/mL (≈ 177 µM).

As for `COc1cc(CCc2cc(O)cc(O)c2)ccc1O` [TRISTIN], the IC50 is 35.2 µg/mL (≈ 135 µM).

A further assay has as its target T1, Prostaglandin G/H synthase 1 (Ovis aries, UniProt P05979).
T1 sequence (P05979 whole entry): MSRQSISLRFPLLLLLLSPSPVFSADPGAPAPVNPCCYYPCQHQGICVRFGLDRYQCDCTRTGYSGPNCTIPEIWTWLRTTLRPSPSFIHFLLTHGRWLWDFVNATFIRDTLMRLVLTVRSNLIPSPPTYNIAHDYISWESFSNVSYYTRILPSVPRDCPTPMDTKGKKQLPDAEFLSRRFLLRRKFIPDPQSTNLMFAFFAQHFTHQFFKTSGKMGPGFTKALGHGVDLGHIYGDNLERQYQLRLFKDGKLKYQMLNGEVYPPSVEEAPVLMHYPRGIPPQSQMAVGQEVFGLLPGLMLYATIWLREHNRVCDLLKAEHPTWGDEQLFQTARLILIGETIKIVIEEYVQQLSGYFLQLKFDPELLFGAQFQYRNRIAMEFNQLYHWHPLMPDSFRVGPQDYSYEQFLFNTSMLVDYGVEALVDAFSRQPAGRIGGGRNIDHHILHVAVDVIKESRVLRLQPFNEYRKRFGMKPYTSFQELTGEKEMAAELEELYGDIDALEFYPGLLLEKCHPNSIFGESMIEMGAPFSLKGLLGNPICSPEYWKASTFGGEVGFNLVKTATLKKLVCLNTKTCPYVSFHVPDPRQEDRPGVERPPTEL
The assay can be described thus: Inhibition of ovine COX1 by colorimetric assay. In a few lines: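 Ovine COX-1, colorimetric inhibitor screening kit. Enzyme preincubated 5 min at 25 °C with compound. Arachidonic acid (final 1.1 mM) and TMPD then added, 5 min at 25 °C. Inhibition % = [1−(A1−A2)/A0]×100, blank without TMPD. IC50 from calibration curve over several concentrations. Triplicate experiments, mean reported.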
As to `O=C(/C=C/C=C/c1ccc(O)cc1)/C=C/c1ccc(O)cc1`, the IC50 was 19.8 µM.

`COc1ccc(CCc2ccccc2O)cc1OC` returned an IC50 of more than 387 µM.

For the compound `Oc1cc(O)cc(CCc2ccccc2O)c1`, the IC50 was more than 434 µM.

`COc1c(O)cc(CCc2ccccc2)cc1O` displayed an IC50 of more than 409 µM.

For the compound `COc1c(O)cccc1CCc1cc(O)cc(O)c1`, the IC50 was more than 384 µM.

The compound `Oc1cc(O)c2c(c1)CCc1ccccc1O2` displayed an IC50 of more than 438 µM.

Turning to `COc1cc(O)cc2c1Oc1ccccc1CC2`, the IC50 is more than 413 µM.

Turning to `COc1cc(CCc2ccccc2O)cc(OC)c1O`, the IC50 was more than 365 µM.

Turning to `COc1cc(/C=C/C=C/C(=O)CCc2ccc(O)cc2)ccc1O`, the IC50 is more than 308 µM.

Compound `O=C(/C=C/C=C/c1ccc(O)cc1)CCc1ccc(O)cc1` had an IC50 of more than 340 µM.

Consider `COc1cc2c(ccc3cc(O)cc(OC)c32)cc1O`, for which the IC50 is 11.1 µM.

On to `COc1cc(CC[C@@H](O)C[C@H](O)CCc2ccc(O)c(OC)c2)ccc1O`, for which the IC50 is more than 266 µM.

Turning to `Oc1ccc(CC[C@@H](O)C[C@H](O)CCc2ccc(O)cc2)cc1` [(+)-HANNOKINOL], the IC50 is more than 316 µM.

Regarding `O=c1cc(-c2ccc(O)cc2)oc2cc(O)cc(O)c12` [APIGENIN], the IC50 is more than 370 µM.

Compound `COc1cc(O)cc(CCc2cccc(O)c2)c1` [BATATASIN III] displayed an IC50 of more than 409 µM.

As to `COc1cc(O)cc(CCc2ccccc2O)c1` [BATATASIN IV], the concentration for half-maximal inhibition (IC50) is more than 409 µM.

For `COc1cc(O)cc2c1-c1c(O)cccc1CC2` [HIRCINOL], the IC50 was more than 413 µM.

`COc1cc(O)c2c(c1)CCc1cc(O)ccc1-2` [LUSIANTHRIDIN] gave an IC50 of more than 413 µM.

Values taken from ChEMBL document CHEMBL1153410, “Phenolic compounds with radical scavenging and cyclooxygenase-2 (COX-2) inhibitory activities from Dioscorea opposita” (Bioorg Med Chem, 2009).
